In ChEMBL document CHEMBL1130137, “Substituted (pyridylmethoxy)naphthalenes as potent and orally active 5-lipoxygenase inhibitors; synthesis, biological profile, and pharmacokinetics of L-739,010” (J Med Chem, 1997):
pIC50: −log10 of the molar value.

Assays:
Homo sapiens [1] = organism: Homo sapiens; experiment: Compound was evaluated for production of leukotriene B4 in human whole blood (HWB) activated with ionophore A-23187.; type: functional
How it was run: (§1)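 LTB4 generation triggered by Ca2+ ionophore A23187 in human peripheral blood polymorphonuclear leukocytes or in human whole blood; inhibitor potency expressed as IC50 (nM).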

[2] = molecular target: T1, Polyunsaturated fatty acid 5-lipoxygenase (Homo sapiens, UniProt P09917); experiment: Inhibition of oxidation of arachidonic acid by human 5-Lipoxygenase using spectrophotometric assay; type: functional
T1 sequence (P09917 whole entry): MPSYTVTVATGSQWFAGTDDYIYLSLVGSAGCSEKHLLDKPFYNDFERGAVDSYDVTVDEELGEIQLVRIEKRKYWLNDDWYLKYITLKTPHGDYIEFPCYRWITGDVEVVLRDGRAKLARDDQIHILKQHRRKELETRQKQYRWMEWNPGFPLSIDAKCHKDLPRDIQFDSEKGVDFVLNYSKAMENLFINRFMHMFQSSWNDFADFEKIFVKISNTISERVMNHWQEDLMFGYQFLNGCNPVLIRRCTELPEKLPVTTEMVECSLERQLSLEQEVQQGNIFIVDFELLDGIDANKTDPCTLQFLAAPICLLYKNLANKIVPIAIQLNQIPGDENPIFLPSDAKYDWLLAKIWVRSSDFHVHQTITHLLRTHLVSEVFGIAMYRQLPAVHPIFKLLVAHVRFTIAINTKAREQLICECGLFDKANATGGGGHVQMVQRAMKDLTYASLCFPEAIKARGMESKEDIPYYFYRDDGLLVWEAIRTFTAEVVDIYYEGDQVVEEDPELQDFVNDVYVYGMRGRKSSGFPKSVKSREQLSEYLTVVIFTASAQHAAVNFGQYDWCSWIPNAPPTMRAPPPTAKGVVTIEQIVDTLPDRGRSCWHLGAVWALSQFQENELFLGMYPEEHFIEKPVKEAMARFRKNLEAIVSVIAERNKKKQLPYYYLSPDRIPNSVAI
How it was run: (§2)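 Soluble extracts of Sf9 insect cells overexpressing human 5-LO; arachidonic acid oxidation followed spectrophotometrically as 5-H(P)ETE production; IC50 values.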

Homo sapiens [3] = organism: Homo sapiens; experiment: Compound was evaluated for production of leukotriene B4 in Ca+2 -ionophore -activated human polymorphonuclear (HPMN) leukocytes.; type: functional; how it was run: as §1
[4] = Plasma half-life in dogs in the presence of PEG 400/water(3:1); type: ADME, organism-based, Canis lupus familiaris; conditions: dog
How it was run: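 Dog PK: free base given iv in PEG-400/water (3:1); plasma levels followed and half-life estimated from the intravenous administration.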

[5] = Plasma half-life in rats in the presence of PEG 400/water(3:1); type: ADME, organism-based; conditions: rat
Rattus norvegicus [6] = organism: Rattus norvegicus; experiment: Inhibition of LTB4 levels in rat pleural exudates; type: functional
How it was run: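 Rat pleurisy: carrageenan injected into the pleural cavity, followed 16-20 h later by ionophore A23187; LTB4 measured in pleural exudate 6 h after oral dosing; ED50 derived.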

Rattus norvegicus [7] = experiment: compound was tested for inhibition of ovalbumin- induced dyspnea in inbred hyperreactive rats at 0.5 mg/kg; type: functional
Canis familiaris [8] = experiment: Ex Vivo generation of LTB4 by whole blood stimulated with calcium ionophore A-23187 in anesthetized dogs; type: functional, Canis lupus familiaris
How it was run: (§3)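 Anesthetized dogs receiving iv infusion (µg/kg/min, dose-ranging). Baseline urinary LTE4 excretion measured over 5-7 h after infusion start; ex vivo LTB4 generation by whole blood stimulated with calcium ionophore A23187. ED50 in µg/kg/min.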

Canis familiaris [9] = organism: Canis familiaris; experiment: Inhibition of urinary LTE4 levels in dogs; type: functional, Canis lupus familiaris, Urine; how it was run: as §3
Ovis aries = experiment: Compound was tested for inhibition of Ascaris -induced bronchoconstriction in sheep at 2.5 ug/kg intravenous administration; type: functional
How it was run: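 Conscious allergic sheep (n = 4) received an iv bolus of 0.2 mg/kg and then a constant iv infusion of 2.5 µg/kg/min before Ascaris antigen challenge. Percent inhibition was scored separately for the early-phase and late-phase bronchoconstriction.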

[10] = Compound was tested for inhibition of Ascaris -induced bronchoconstriction in squirrel monkeys; type: functional
[11] = molecular target: T1, Polyunsaturated fatty acid 5-lipoxygenase; experiment: Compound was evaluated for the potency to inhibit oxidation of arachidonic acid by human recombinant 5-Lipoxygenase using a spectrophotometric assay; type: functional; how it was run: as §2
[12] = Maximum concentration of unchanged drug in rat plasma in the period 0-24 hr after dosing; type: ADME, organism-based
How it was run: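 Rats dosed orally as HCl salt in 0.5% methocel suspension (10 mL/kg); jugular blood drawn before dosing and 0.5, 1, 2, 4, 6, 8, 10, 24 h after. Plasma deproteinized with equal volume acetonitrile; parent drug measured by reverse-phase HPLC peak area against standard curves from spiked rat plasma.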

[13] = Bioavailability in rat (Sprague-Dawley) (male); type: ADME, organism-based; conditions: in vivo
How it was run: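 Oral dosing as HCl salt in 0.5% methocel suspension at 20 mg/kg (10 mL/kg); iv dosing of free base in PEG-400/water (3:1) at 5 mg/kg into jugular vein. Serial jugular blood to 24 h; plasma protein precipitated with acetonitrile, parent quantified by reverse-phase HPLC against spiked-plasma standards. F = (AUCpo × dose_iv)/(AUCiv × dose_po) × 100, over 0-24 h.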

CC(c1cc2ccccc2s1)N(O)C(N)=O (stereo not given) [ZILEUTON]
pIC50 (Homo sapiens [1]): 5.70

N#Cc1cc(-c2ccoc2)c2ccc(OCc3ccc4ccc(C5(O)CCOCC5)cc4n3)cc2c1
pIC50 [2]: 6.00
pIC50 (Homo sapiens [3]): 7.36

N#Cc1cc(-c2ccoc2)c2ccc(COc3cccc(C4(O)CC5COC(C4)O5)n3)cc2c1 (stereo not given)
pIC50 (Homo sapiens [1]): 7.17
pIC50 [2]: 7.10
pIC50 (Homo sapiens [3]): 8.51

N#Cc1cc(-c2ccoc2)c2ccc(OCc3cccc(C4(O)CC5COC(C4)O5)n3)cc2c1 (stereo not given)
half-life [4]: 16 h
half-life [5]: 5 h
pIC50 (Homo sapiens [1]): 7.38
ED50 (Rattus norvegicus [6]): 0.3 mg/kg
inhibition in vivo at 0.5 mg/kg (Rattus norvegicus [7]): 60%
pIC50 [2]: 7.70
ED50 (Canis familiaris [8]): 0.45 µg/min/kg
ED50 (Canis familiaris [9]): 0.23 µg/min/kg
inhibition in vivo at 0.0025 mg/kg (Ovis aries): 50%
pIC50 (Homo sapiens [3]): 8.80
Inhibition [10]: 53%

N#Cc1cc(-c2ccoc2)c2ccc(OCc3cccc(C4(O)CCOCC4)n3)cc2c1
pIC50 [11]: 7.82
pIC50 (Homo sapiens [1]): 7.52
pIC50 (Homo sapiens [3]): 9.22

CC(C)(C)Sc1c(CC(C)(C)C(=O)O)n(Cc2ccc(Cl)cc2)c2ccc(OCc3ccc4ccccc4n3)cc12 [QUIFLAPON]
ED50 (Rattus norvegicus [6]): 0.15 mg/kg
inhibition in vivo at 0.5 mg/kg (Rattus norvegicus [7]): 56%
ED50 (Canis familiaris [8]): 0.5 µg/min/kg
ED50 (Canis familiaris [9]): 1 µg/min/kg
inhibition in vivo at 0.0025 mg/kg (Ovis aries): > 75%
Inhibition [10]: 71%

N#Cc1cc(-c2ccoc2)c2ccc(OCc3cccc(C4(O)CCOCC4)c3)cc2c1
Cmax [12]: 1000 nM
bioavailability [13]: < 5%

N#Cc1cc(-c2ccoc2)c2ccc(OCc3cc(C4(O)CCOCC4)ccn3)cc2c1
pIC50 (Homo sapiens [1]): 7.30
pIC50 [2]: 7.15
pIC50 (Homo sapiens [3]): 8.46

N#Cc1cc(-c2ccoc2)c2ccc(OCc3csc(C4(O)CCOCC4)n3)cc2c1
pIC50 (Homo sapiens [1]): 6.52
pIC50 [2]: 6.80
pIC50 (Homo sapiens [3]): 8.05

N#Cc1cc(-c2ccoc2)c2ccc(OCc3ccnc(C4(O)CCOCC4)c3)cc2c1
pIC50 [11]: 6.46
pIC50 (Homo sapiens [1]): 6.60
pIC50 (Homo sapiens [3]): 8.30

N#Cc1cc(-c2ccoc2)c2ccc(OCc3cncc(C4(O)CCOCC4)c3)cc2c1
pIC50 (Homo sapiens [1]): 7.00
pIC50 [2]: 7.00
pIC50 (Homo sapiens [3]): 8.00
